From PubChem
HSP90 inh: blocks HSP90-mediated luciferase refolding in reticulocyte lysate | Rabbit reticulocyte lysate, luciferase refolding luminescence, 3 h | inhibition, % at 5.6 µM | 290,000 tested, 0.91% active | AID 1789;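 active means inhibition above the screen-wide mean plus 3 SD, computed separately per campaign, cut at about 16% in these data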;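 further: inhibitors lower the luminescence because luciferase stays unfolded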
STAT3 blocker: STAT3 signaling inhibition. U3A cells, IL-6 STAT3-luciferase reporter, luminescence; host cell line lacks STAT1. AID 862. 190,000 tested, 0.89% active. inhibition, % at 5.5 µM;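 active means inhibition above the mean inhibition across all screened compounds plus 3 SD, cut at about 44% in these data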
PPC-1+TRAIL kill: kills PPC-1 cancer cells in the presence of TRAIL | PPC-1 cells + TRAIL, ATPLite viability luminescence | cell killing (% activity), % at 4 µM or 5 µM | 220,000 tested, 0.41% active | AID 1443;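 active means cell killing above 50% in the first pass at 4 µM, then a duplicate retest at 5 µM averaging 50% or more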
STAT1 inh: inhibitors of IFN-gamma induced STAT1 signaling | NIH 3T3 STAT1-luciferase reporter, luminescence | 200,000 tested, 0.35% active | inhibition, % at 5.5 µM;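 active means inhibition above a set limit, the mean inhibition across all tested compounds plus 3 SD, cut at about 34% in these data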
TRAIL sens C8: sensitizes caspase-8 expressing cells to TRAIL; NB7+C8 cells + TRAIL, ATPlite viability luminescence; inhibition (viability loss, TRAIL sensitization), % at 10 µM; 360,000 tested, 1% active; AID 624354;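 active means compounds causing at least 50% loss of cell viability in the single-dose screen, relative to plate controls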
STAT3 activator: activators of IL-6 induced STAT3 signaling; U3A cells, IL-6 STAT3-luciferase reporter, luminescence; 100% = signal with IL-6 EC80 alone; activation (% of control), % at 5.6 µM; 190,000 tested, 0.91% active;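 active means activation above the screen-wide mean of compound activation plus 3 SD, cut at about 130% in these data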
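Test system: Human STAT1-deficient U3A cells with stable STAT3-luciferase reporter | Also added: Interleukin-6, 33 ng/mL | Timing: Compound pre-incubation 1 h before IL-6, then 6 h stimulation at 37 °C | Technique: Luciferase reporter luminescence | Read-out: Percent of IL-6-only median luminescence | Benchmarks: IL-6-only wells as 100% reference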
Large screens that a line does not name were inactive. Compounds with a hit are over-represented: about 2.3% of the library has one in this group of screens.

CCOc1ccc(C2c3[nH]c4ccccc4c3CCN2CCCn2cccn2)cc1 (stereo not given)	STAT3 activator 134
Cc1cc(C)c2c(=N)c3ccccc3n(CCCCCCCCn3c4ccccc4c(=N)c4c(C)cc(C)nc43)c2n1	TRAIL sens C8 79.2 (no result: HSP90 inh, STAT3 blocker, PPC-1+TRAIL kill, STAT1 inh, STAT3 activator)
CCCCCCCCCCCCCCCC[n+]1ccccc1	TRAIL sens C8 94.7 (no result: HSP90 inh, STAT3 blocker, PPC-1+TRAIL kill, STAT1 inh, STAT3 activator)
COCCNC(=O)c1c[nH]c2ccc(S(=O)(=O)N3CCc4ccccc43)cc2c1=O	TRAIL sens C8 71.0
CNC(=O)CN1C(=O)CSc2ncccc21	none
O=C(Nc1ccc(F)cc1)Nc1ccc(S(=O)(=O)N2CCCC2)cc1	none (no result: HSP90 inh, STAT3 blocker, PPC-1+TRAIL kill, STAT1 inh, STAT3 activator)
O=C(COC(=O)c1ncc(Cl)c(Cl)c1Cl)Nc1ccccc1OC(F)F	STAT3 activator 134.3
CN1C[C@@H]2[C@@H]3C(=O)N(Cc4ccccc4)C(=O)[C@@H]3[C@](Cc3ccccc3)(C1=O)N2C(=O)c1ccc(C(C)(C)C)cc1	TRAIL sens C8 64.6 (no result: HSP90 inh, STAT3 blocker, PPC-1+TRAIL kill, STAT1 inh, STAT3 activator)
CC1CCN(c2ccc(C(F)(F)F)cc2N)CC1	none
O=C(c1ccccc1)c1ccc(OCC(O)CNCc2cccc(Cl)c2)cc1 (stereo not given)	none (no result: STAT3 blocker, PPC-1+TRAIL kill, STAT1 inh, STAT3 activator)
CC(/C=C/c1ccccc1)=N/NC(=O)c1cc([N+](=O)[O-])cc([N+](=O)[O-])c1	TRAIL sens C8 52.0
CC1=CC(=O)c2c(O)ccc(O)c2C1=O	none (no result: STAT3 blocker, TRAIL sens C8, STAT3 activator)
Oc1cccc(/C=N/N2CCCCC2)c1O	none (no result: STAT3 blocker, PPC-1+TRAIL kill, STAT1 inh, STAT3 activator)
COC(=O)CSc1nc2cc3c(cc2cc1C)OCO3	none (no result: PPC-1+TRAIL kill)
O=c1cc(-c2ccccc2O)nc(-c2ccccc2)[nH]1	none (no result: HSP90 inh, STAT3 blocker, PPC-1+TRAIL kill, STAT1 inh, STAT3 activator)
Cn1c(C(=O)Nc2ccc3c(c2)OCCO3)cc2c(=O)n(C)c3ccccc3c21	none
COc1ccc(C(c2nnnn2Cc2ccccc2)N2CCN(c3nc4ccccc4s3)CC2)cc1 (stereo not given)	none
O=C(Oc1cccc(/C=N/NC(=O)c2ccccn2)c1)c1ccc([N+](=O)[O-])cc1	TRAIL sens C8 68 (no result: STAT3 blocker, PPC-1+TRAIL kill, STAT1 inh, STAT3 activator)
O=C(NC(Cc1c[nH]c2ccccc12)C(=O)O)c1ccc2c(c1)OCO2 (stereo not given)	none (no result: STAT3 blocker, PPC-1+TRAIL kill, STAT1 inh, STAT3 activator)
Cc1ccc(Nc2nc(NCc3ccco3)c3ccccc3n2)cc1	TRAIL sens C8 70.8
COC(=O)c1ccc2c(c1)C(C)(C)C(/C=C/c1ccc(OC)c(OC)c1OC)=[N+]2C	TRAIL sens C8 67.5
Nc1ccc(Oc2cccc(Oc3ccc(N)cc3)c2)cc1	STAT3 blocker 51.1, STAT1 inh 39.1
CCOc1ccccc1C=C1SC(=S)N(CC)C1=O	TRAIL sens C8 73 (no result: HSP90 inh, STAT3 blocker, PPC-1+TRAIL kill, STAT1 inh, STAT3 activator)
COc1cccc(C2c3[nH]c4ccccc4c3CCN2CCCn2cccn2)c1 (stereo not given)	none
CCN(CC)c1ccc(C(=O)NNC(=O)CCNC(=O)c2ccccc2)cc1	none (no result: HSP90 inh, STAT3 blocker, PPC-1+TRAIL kill, STAT1 inh, STAT3 activator)
CCCc1cc(C(=O)N/N=C/c2ccc(CC)s2)c2ccccc2n1	TRAIL sens C8 51.3
CCCCSc1nc(SCC(=O)NCc2ccco2)c2c3c(sc2n1)COC(C)(CC)C3 (stereo not given)	none
CCn1c(SCC(=O)NC2CCCC2)nnc1-c1c[nH]c2ccccc12	none
O=C(COC(=O)C1=COCCO1)Nc1ccc(F)c(F)c1	none (no result: HSP90 inh, STAT3 blocker, PPC-1+TRAIL kill, STAT1 inh, STAT3 activator)
Cc1cc(OC(=O)c2ccccc2Cl)cc(=O)n1C	STAT1 inh 35
O=C(Cc1ccccc1)Nc1ccc(NC(=O)c2cccc(Cl)c2)cc1	none
CCOc1ccc(-n2c(C)cc(C(=O)CCl)c2C)cc1	TRAIL sens C8 52.6
Cc1nn(C(=O)c2cc3sccc3[nH]2)c(C)c1C	STAT3 activator 143
COc1ccc(C(=O)c2sc(Nc3ccccc3)c(C(=O)Nc3ccc(OC)c(OC)c3)c2N)cc1	none
CCOC(=O)Cc1csc(NC(=O)c2ccc(Br)s2)n1	HSP90 inh 16.4 (no result: TRAIL sens C8)
CN(C)c1ccc(C(=O)NCC(c2cccs2)N2CCOCC2)cc1[N+](=O)[O-] (stereo not given)	none (no result: HSP90 inh, STAT3 blocker, PPC-1+TRAIL kill, STAT1 inh, STAT3 activator)
O=C(NC1CCCCC1)c1ccccc1NC(=S)NC(=O)C1CC1	none
CN(C)c1ccc(/C=N/n2ncc3ccccc32)cc1	TRAIL sens C8 51
CCN(CC)c1ccc(C(=C2C=CC(=[N+](CC)CC)C=C2)c2ccccc2)cc1	TRAIL sens C8 89.4 (no result: HSP90 inh, STAT3 blocker, PPC-1+TRAIL kill, STAT1 inh, STAT3 activator)
Cc1[nH]nc2c1C1(CCN(C(=O)c3ccccc3)CC1)C(C#N)=C(N)O2	none
Cc1cc(C)c(OCCOCCN(C)C)c(Br)c1	none
CCN(CC)C(=O)Nc1c(C)n(C)n(-c2ccccc2)c1=O	none
COc1ccc(S(=O)(=O)Oc2ccc3cccc(N)c3c2)cc1	none (no result: HSP90 inh, STAT3 blocker, PPC-1+TRAIL kill, STAT1 inh, STAT3 activator)
COCCn1nnnc1C(c1ccc(OC)c(OC)c1)N1CCN(c2nc3ccccc3s2)CC1 (stereo not given)	PPC-1+TRAIL kill 71
